Our source for the inhibition, IC50 and inhibition in vivo values is ChEMBL document CHEMBL1148218, “Structures of new beta-carboline-type alkaloids with antiallergic effects from Stellaria dichotoma(1,2)” (J Nat Prod, 2004).

Structures can show the parent of a compound that is named as a salt.

Assay [1] concerns RBL-2H3. Nature of the assay: Inhibition of beta-hexosaminidase in anti-DNP IgE sensitized rat RBL2H3 cells at 100 uM after 10 mins. The assay is classed as functional. The following applies: RBL-2H3, 10 min. The essentials:
(§1)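 IgE-sensitized RBL-2H3 cells (2 × 10^5/well) in Siraganian buffer with 5.6 mM glucose, 1 mM CaCl2, 0.1% BSA, 10 min at 37 °C; sample in DMSO (final 0.1%) added for 10 min, then DNP-BSA (final 10 μg/mL). After 10 min supernatant reacted with 1 mM p-nitrophenyl-N-acetyl-β-D-glucosaminide, pH 4.5, 37 °C, 1 h; stopped at pH 10, A405. Percent inhibition; IC50 determined graphically.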

Assay [2] concerns RBL-2H3. Nature of the assay: Inhibition of anti-DNP IgE-induced TNFalpha production in rat RBL2H3 cells after 4 hrs by ELISA. The following applies: RBL-2H3, 4 h. The format is functional, cell-based. The essentials:
(§2)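 RBL-2H3 cells (2 × 10^5/well in MEM) sensitized with anti-DNP IgE, then stimulated with DNP-BSA antigen in presence of sample; TNF-α and IL-4 in medium measured 4 h later by rat ELISA. Percent inhibition calculated; IC50 read graphically.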

The test system of assay [3] is RBL-2H3. Nature of the assay: Inhibition of anti-DNP IgE-induced IL4 production in rat RBL2H3 cells after 4 hrs by ELISA. The assay is classed as functional, cell-based. The following applies: RBL-2H3, 4 h. The essentials:
as §2
A general note: An ELISA detects its analyte on a solid surface through an enzyme-linked reagent.

The subject of assay [4] is RBL-2H3. Nature of the assay: Inhibition of beta-hexosaminidase in anti-DNP IgE sensitized rat RBL2H3 cells after 10 mins. The assay is classed as functional, cell-based. The settings on record: RBL-2H3, 10 min. The essentials: as §1
The next assay relates to Mus musculus. Nature of the assay: Antiallergic activity in ddY mouse ear at 200 mg/kg, po by passive cutaneous anaphylaxis reaction. The assay is classed as functional.

In general, inhibition refers to the share of the control response that was lost under treatment. In general, IC50 refers to the concentration needed to halve the response being measured. For the compound `COC(=O)c1cc2c([nH]c3ccccc32)c([C@@H](O)CO)n1` [DICHOTOMINE C], the inhibition at 100 µM in the assay with RBL-2H3 [1] amounted to 89.2%. Also, the concentration for half-maximal inhibition (IC50) worked out at 19 µM in the assay with RBL-2H3 [2], 15 µM in the assay on RBL-2H3 [3] and 62 µM in the assay on RBL-2H3 [4]. Take `CN1CCC(=C2c3ccccc3CC(=O)c3sccc32)CC1` [KETOTIFEN FUMARATE]: the half-maximal inhibitory concentration (IC50) in the assay with RBL-2H3 [4] is 220 µM. Regarding `O=C(O)c1cc2c([nH]c3ccccc32)c([C@@H](O)CO)n1` [DICHOTOMINE B], in the assay on RBL-2H3 [1], the inhibition at 100 µM was 1.2%. On to `COc1cc(C(C)=O)ccc1O` [APOCYNIN], for which, in the assay with RBL-2H3 [1], the inhibition at 100 µM came to 2.3%. Still for that read-out and setting: under `O=Cc1ccc(CO)[nH]1` stands 8.5%.

Usually inhibition in vivo stands for the percentage by which the read-out fell short of the control. A lower inhibition in vivo goes with little suppression. As to `COc1ccc(/C=C/C(=O)Nc2ccccc2C(=O)O)cc1OC` [TRANILAST], the IC50 in the assay with RBL-2H3 [4] was 490 µM. The compound further gave an inhibition in vivo at 200 mg/kg with Mus musculus of 72.4%. For `COc1ccc(CCC(=O)O)cc1OC`, the inhibition at 100 µM with RBL-2H3 [1] is 2.3%. Regarding `O=Cc1ccc(CO)o1` [AES-103], the inhibition at 100 µM in the assay with RBL-2H3 [1] is 3.4%. Regarding `COc1cc(C=O)ccc1O` [VANILLIN], in the assay with RBL-2H3 [1], the inhibition at 100 µM is 5.9%.

For `CCC(O)c1cc(OC)c2c(c1)OCO2` (configuration not stated), the inhibition at 100 µM in the assay with RBL-2H3 [1] was found to be 1.2%. Still for that read-out and setting: under `C[C@H](O)c1nc(C(=O)O)cc2c1[nH]c1ccccc12` [DICHOTOMINE A] stands 5.9%. Turning to `CCCCOC(=O)c1cc2c([nH]c3ccccc32)c([C@@H](O)CO)n1` [DICHOTOMINE D], the inhibition at 100 µM in the assay on RBL-2H3 [1] amounted to 11.2%. Take `COc1cc(C(=O)O)ccc1O` [VANILLIC ACID]: the inhibition at 100 µM in the assay with RBL-2H3 [1] was 8.4%.
